Source: ChEMBL document CHEMBL1142145, “Posaconazole prophylaxis in experimental systemic zygomycosis” (2007)
Converted amounts (≈) assume the structure as drawn. The source made the active and inactive calls. The rule behind the calls is not given here.

Tests used:
Rhizopus arrhizus [1] = experiment: Antimicrobial activity against Rhizopus oryzae 4570; format: functional
How it was run: (§1)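 CLSI M38-A broth microdilution. Isolates were grown on Sabouraud dextrose agar for 5 days at 35°C, and conidia were harvested in 0.85% saline. The final inoculum was about 10^4 CFU/ml, set by hemocytometer. Drug range 0.015–8.0 µg/ml; plates incubated at 35°C for 21–26 h. MIC was the lowest concentration with no discernible growth. Each strain was tested in quintuplicate.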

Rhizopus arrhizus [2] = experiment: Antimicrobial activity against Rhizopus oryzae 4745; format: functional; how it was run: as §1
Lichtheimia corymbifera [3] = experiment: Antimicrobial activity against Absidia corymbifera 4535; format: functional; how it was run: as §1
Lichtheimia corymbifera [4] = experiment: Percentage of infected brain in neutropenic CD1 mouse infected with Absidia corymbifera 4535 at 30 mg/kg/day, po; format: functional
How it was run: (§2)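 Neutropenic CD1 mice received three daily oral prophylactic doses, the last 2 h before i.v. challenge: R. oryzae 4570 at 5 x 10^6 or A. corymbifera at 5 x 10^5 spores/mouse. On day 3 mice were killed. Brain, lungs, spleen and kidneys were homogenized in 2 ml saline and plated whole on SDA; detection limit 1 CFU/organ. Read-out was percent culture-positive organs, eight mice per group.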

Rhizopus arrhizus [5] = experiment: Percentage of infected lung in neutropenic CD1 mouse infected with Rhizopus oryzae 4570 at 30 mg/kg/day, po; format: functional; how it was run: as §2
Lichtheimia corymbifera [6] = experiment: Percentage of infected lung in neutropenic CD1 mouse infected with Absidia corymbifera 4535 at 30 mg/kg/day, po; format: functional; how it was run: as §2
Rhizopus arrhizus [7] = experiment: Percentage of infected spleen in neutropenic CD1 mouse infected with Rhizopus oryzae 4570 at 30 mg/kg/day, po; format: functional; how it was run: as §2
Lichtheimia corymbifera [8] = experiment: Percentage of infected spleen in neutropenic CD1 mouse infected with Absidia corymbifera 4535 at 30 mg/kg/day, po; format: functional; how it was run: as §2
Rhizopus arrhizus [9] = experiment: Percentage of infected kidney in neutropenic CD1 mouse infected with Rhizopus oryzae 4570 at 30 mg/kg/day, po; format: functional; how it was run: as §2
Lichtheimia corymbifera [10] = experiment: Percentage of infected kidney in neutropenic CD1 mouse infected with Absidia corymbifera 4535 at 30 mg/kg/day, po; format: functional; how it was run: as §2
Mus musculus [11] = experiment: Increase in survival of Rhizopus oryzae 4570 infected neutropenic CD1 mouse at 20 mg/kg/day, po; format: functional, organism-based
How it was run: (§3)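 Male CD1 mice (25 g) were made neutropenic with i.p. cyclophosphamide, 200 mg/kg, on days […] and +4 postinfection. Oral gavage dosing (200 µl) was given daily for 3 days, the last dose 2 h before i.v. challenge; controls received PEG 200. Challenge per mouse: R. oryzae 4570, 5 x 10^6 spores; A. corymbifera, 5 x 10^5; R. oryzae 4745, 1 x 10^5. Deaths were recorded daily to day 10, moribund mice counted dead next day. 13–18 mice per group; log rank test.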

Mus musculus [12] = experiment: Increase in survival of Rhizopus oryzae 4570 infected neutropenic CD1 mouse at 80 mg/kg/day, po; format: functional, organism-based; how it was run: as §3
Mus musculus [13] = experiment: Increase in survival of Absidia corymbifera 4535 infected neutropenic CD1 mouse at 20 mg/kg/day, po; format: functional, organism-based; how it was run: as §3
Mus musculus [14] = experiment: Increase in survival of Absidia corymbifera 4535 infected neutropenic CD1 mouse at 80 mg/kg/day, po; format: functional, organism-based; how it was run: as §3
Mus musculus [15] = experiment: Increase in survival of neutropenic CD1 mouse infected with 0.1 mega Rhizopus oryzae 4745 at 50 mg/kg/day, po; format: functional, organism-based; how it was run: as §3
Rhizopus arrhizus [16] = experiment: Reduction of number of infection foci in Rhizopus oryzae 4570 infected neutropenic CD1 mouse kidney at 30 mg/kg/day, po; format: functional, organism-based
How it was run: (§4)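 Neutropenic CD1 mice were given oral prophylaxis for 3 days, then i.v. challenge with R. oryzae 4570 (5 x 10^6 spores) or A. corymbifera (5 x 10^5). On day 3, brain and kidney were formalin-fixed, paraffin-embedded and stained with Grocott-Gomori methenamine silver. Number and size of hyphal foci were scored blind by at least two observers in 20 consecutive fields (15.7 mm2 per section). Values are mean ± SEM from 5 mice per group; ANOVA with Bonferroni correction.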

Rhizopus arrhizus [17] = experiment: Reduction of number of infection foci in Rhizopus oryzae 4570 infected neutropenic CD1 mouse brain at 30 mg/kg/day, po; format: functional, organism-based; how it was run: as §4
Lichtheimia corymbifera [18] = experiment: Reduction of number of infection foci in Absidia corymbifera 4535 infected neutropenic CD1 mouse kidney at 30 mg/kg/day, po; format: functional, organism-based; how it was run: as §4
Lichtheimia corymbifera [19] = experiment: Reduction of number of infection foci in Absidia corymbifera 4535 infected neutropenic CD1 mouse brain at 30 mg/kg/day, po; format: functional, organism-based; how it was run: as §4
Rhizopus arrhizus [20] = experiment: Reduction of infection foci size in Rhizopus oryzae 4570 infected neutropenic CD1 mouse kidney at 30 mg/kg/day, po; format: functional, organism-based; how it was run: as §4
Rhizopus arrhizus [21] = experiment: Reduction of infection foci size in Rhizopus oryzae 4570 infected neutropenic CD1 mouse brain at 30 mg/kg/day, po; format: functional, organism-based; how it was run: as §4
Lichtheimia corymbifera [22] = experiment: Reduction of infection foci size in Absidia corymbifera 4535 infected neutropenic CD1 mouse kidney at 30 mg/kg/day, po; format: functional, organism-based; how it was run: as §4
Lichtheimia corymbifera [23] = experiment: Reduction of infection foci size in Absidia corymbifera 4535 infected neutropenic CD1 mouse brain at 30 mg/kg/day, po; format: functional, organism-based; how it was run: as §4
Rhizopus arrhizus [24] = experiment: Percentage of infected brain in neutropenic CD1 mouse infected with Rhizopus oryzae 4570 at 30 mg/kg/day, po; format: functional; how it was run: as §2
Mus musculus [25] = experiment: Increase in survival of Rhizopus oryzae 4570 infected neutropenic CD1 mouse at 1 mg/kg/day, ip; format: functional, organism-based
How it was run: (§5)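 Male CD1 mice (25 g) made neutropenic with cyclophosphamide 200 mg/kg i.p. on […], +1 and +4 relative to infection. […] Inocula per mouse: R. oryzae 4570, 5 x 10^6; A. corymbifera, 5 x 10^5; R. oryzae 4745, 2 x 10^6 or 1 x 10^5. Deaths were recorded daily to day 10, with 13–18 mice/group and log-rank comparison.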

Lichtheimia corymbifera [26] = experiment: Percentage of infected lung in neutropenic CD1 mouse infected with Absidia corymbifera 4535 at 1 mg/kg/day, ip; format: functional; conditions: route intraperitoneal
How it was run: (§6)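 They were infected i.v. with R. oryzae 4570 (5 x 10^6 spores) or A. corymbifera (5 x 10^5 spores). On day 3 brain, lungs, spleen and kidneys were homogenized in 2 ml saline and plated whole on SDA (detection limit 1 CFU/organ). Value is % culture-positive organs; 8 mice/group.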

Lichtheimia corymbifera [27] = experiment: Percentage of infected spleen in neutropenic CD1 mouse infected with Absidia corymbifera 4535 at 1 mg/kg/day, ip; format: functional; conditions: route intraperitoneal; how it was run: as §6
Lichtheimia corymbifera [28] = experiment: Percentage of infected kidney in neutropenic CD1 mouse infected with Absidia corymbifera 4535 at 1 mg/kg/day, ip; format: functional; conditions: route intraperitoneal; how it was run: as §6
Mus musculus [29] = experiment: Increase in survival of Absidia corymbifera 4535 infected neutropenic CD1 mouse at 1 mg/kg/day, ip; format: functional, organism-based; how it was run: as §5
Mus musculus [30] = experiment: Increase in survival of neutropenic CD1 mouse infected with 2 mega Rhizopus oryzae 4745 at 1 mg/kg/day, ip; format: functional, organism-based; how it was run: as §5
Mus musculus [31] = experiment: Increase in survival of neutropenic CD1 mouse infected with 0.1 mega Rhizopus oryzae 4745 at 1 mg/kg/day, ip; format: functional, organism-based; how it was run: as §5
Rhizopus arrhizus [32] = experiment: Reduction of number of infection foci in Rhizopus oryzae 4570 infected neutropenic CD1 mouse kidney at 1 mg/kg/day, ip; format: functional, organism-based
How it was run: (§7)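 On day 3 brains and kidneys were formalin-fixed and stained with Grocott-Gomori methenamine silver. At least two blinded observers counted hyphal foci and measured their size over 20 consecutive fields (15.7 mm2/section). Data are means ± SEM, 5 mice/group, ANOVA with Bonferroni.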

Lichtheimia corymbifera [33] = experiment: Reduction of number of infection foci in Absidia corymbifera 4535 infected neutropenic CD1 mouse kidney at 1 mg/kg/day, ip; format: functional, organism-based; how it was run: as §7
Rhizopus arrhizus [34] = experiment: Reduction of infection foci size in Rhizopus oryzae 4570 infected neutropenic CD1 mouse kidney at 1 mg/kg/day, ip; format: functional, organism-based; how it was run: as §7
Lichtheimia corymbifera [35] = experiment: Reduction of infection foci size in Absidia corymbifera 4535 infected neutropenic CD1 mouse kidney at 1 mg/kg/day, ip; format: functional, organism-based; how it was run: as §7

Q: Which MIC (Rhizopus arrhizus [1]) does the source give for CC[C@@H]([C@H](C)O)n1ncn(-c2ccc(N3CCN(c4ccc(OC[C@@H]5CO[C@@](Cn6cncn6)(c6ccc(F)cc6F)C5)cc4)CC3)cc2)c1=O [POSACONAZOLE] here?
A: The MIC was 1 µg/mL (≈ 1.43 µM).

Q: And the MIC (Rhizopus arrhizus [2])?
A: The MIC was 1 µg/mL (≈ 1.43 µM).

Q: And the MIC (Lichtheimia corymbifera [3])?
A: Its MIC is 0.25 µg/mL (≈ 0.357 µM).

Q: And the Activity (Lichtheimia corymbifera [4])?
A: Its Activity is 62.5%.

Q: What about the Activity (Rhizopus arrhizus [5]) of the same compound?
A: Its Activity is 100%.

Q: What about the Activity (Lichtheimia corymbifera [6]) of the same compound?
A: Its Activity is 12.5%.

Q: What about the Activity (Rhizopus arrhizus [7]) of the same compound?
A: Its Activity is 100%.

Q: And the Activity (Lichtheimia corymbifera [8])?
A: The Activity was 100%.

Q: And the Activity (Rhizopus arrhizus [9])?
A: The Activity was 100%.

Q: What about the Activity (Lichtheimia corymbifera [10]) of the same compound?
A: Its Activity is 75%.

Q: And the Activity (Mus musculus [11])?
A: Its Activity is “inactive”.

Q: What about the Activity (Mus musculus [12]) of the same compound?
A: Its Activity is “inactive”.

Q: And the Activity (Mus musculus [13])?
A: The Activity was “Active”.

Q: And the Activity (Mus musculus [14])?
A: The Activity was “Active”.

Q: What about the Activity (Mus musculus [15]) of the same compound?
A: Its Activity is “Active”.

Q: And the Activity (Rhizopus arrhizus [16])?
A: The Activity was “Active”.

Q: And the Activity (Rhizopus arrhizus [17])?
A: The Activity was “inactive”.

Q: And the Activity (Lichtheimia corymbifera [18])?
A: The Activity was “Active”.

Q: What about the Activity (Lichtheimia corymbifera [19]) of the same compound?
A: The Activity was “Active”.

Q: And the Activity (Rhizopus arrhizus [20])?
A: The Activity was “Active”.

Q: What about the Activity (Rhizopus arrhizus [21]) of the same compound?
A: The Activity was “inactive”.

Q: What about the Activity (Lichtheimia corymbifera [22]) of the same compound?
A: Its Activity is “Active”.

Q: What about the Activity (Lichtheimia corymbifera [23]) of the same compound?
A: The Activity was “Active”.

Q: And the Activity (Rhizopus arrhizus [24])?
A: The Activity was 100%.

Q: How did the MIC (Rhizopus arrhizus [1]) turn out when C[C@@H]1[C@H](O)[C@@H](C)/C=C/C=C/C=C/C=C/C=C/C=C/C=C/[C@H](O[C@@H]2O[C@H](C)[C@@H](O)[C@H](N)[C@@H]2O)C[C@@H]2O[C@](O)(C[C@@H](O)C[C@@H](O)[C@H](O)CC[C@@H](O)C[C@@H](O)CC(=O)O[C@H]1C)C[C@H](O)[C@H]2C(=O)O [AMPHOTERICIN B] was run?
A: The MIC was 2 µg/mL (≈ 2.16 µM).

Q: And the MIC (Rhizopus arrhizus [2])?
A: The MIC was 0.5 µg/mL (≈ 0.541 µM).

Q: What about the MIC (Lichtheimia corymbifera [3]) of the same compound?
A: Its MIC is 1 µg/mL (≈ 1.08 µM).

Q: What about the Activity (Mus musculus [25]) of the same compound?
A: Its Activity is “Active”.

Q: And the Activity (Lichtheimia corymbifera [26])?
A: Its Activity is 25%.

Q: What about the Activity (Lichtheimia corymbifera [27]) of the same compound?
A: Its Activity is 100%.

Q: What about the Activity (Lichtheimia corymbifera [28]) of the same compound?
A: The Activity was 62.5%.

Q: And the Activity (Mus musculus [29])?
A: The Activity was “Active”.

Q: And the Activity (Mus musculus [30])?
A: Its Activity is “Active”.

Q: And the Activity (Mus musculus [31])?
A: The Activity was “Active”.

Q: What about the Activity (Rhizopus arrhizus [32]) of the same compound?
A: The Activity was “Active”.

Q: And the Activity (Lichtheimia corymbifera [33])?
A: The Activity was “Active”.

Q: What about the Activity (Rhizopus arrhizus [34]) of the same compound?
A: The Activity was “Active”.

Q: And the Activity (Lichtheimia corymbifera [35])?
A: Its Activity is “Active”.
